Hits are enriched below; roughly 3.3% of the tested compounds scored in any of these assays.
AHR act: human AHR activation. P35869. AHR-responsive luciferase reporter cells, luminescence. activation, % at 5 µM. hit rate 2.5% among 320,000. AID 2796; in the data active = activation above about 47%;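 note: 0% = vehicle wells and 100% = reference agonist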
GAA850 FXN act: activators of GAA850 frataxin (FXN) promoter; HEK293 lucGAA850 FXN promoter luciferase reporter, 24 h; percent of 10 µM SAHA response; AID 540364; activation, % at 6 µM; hit rate 0.56% among 360,000;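 active = activation above the average of all compounds screened plus 3 SD, cutoff fixed separately per campaign, cut at about 7.5% in these data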;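 note: 0% = DMSO wells and 100% = 10 µM SAHA wells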
STAT3 activator: activators of IL-6 induced STAT3 signaling | hit rate 0.91% among 190,000 | activation (% of control), % at 5.6 µM | U3A cells, IL-6 STAT3-luciferase reporter, luminescence; 100% = signal with IL-6 EC80 alone;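 active = activation above the screen-wide mean of compound activation plus 3 SD, cut at about 130% in these data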;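 note: 0% = background luminescence of wells with medium and substrate only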
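Test system: human U3A cells carrying STAT3-luciferase construct; control set: IL-6-only wells as 100% reference; timing: compound pre-incubation 1 h before IL-6, then 6 h stimulation at 37 °C; also added: IL-6 stimulus at 33 ng/mL final; evaluation: % activation versus median of IL-6-stimulated wells; detection: reporter luminescence signal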
ABCB6 inh 2: blocks the human ABCB6 transporter; Q9NP58; K562-ABCB6 porphyrin accumulation, flow cytometry, 1 h; active compounds read low; fluorescence ratio to DMSO, % at 10 µM; hit rate 0.19% among 360,000; AID 602162;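 active = fluorescence ratio to DMSO below 75%, the collection mean minus 3 SD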;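 note: signal is porphyrin accumulated inside mitochondria; 100% equals median channel fluorescence of DMSO control wells; lower ratio means ABCB6 inhibition with less porphyrin fluorescence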
GAA30 counter: activates GAA30 frataxin promoter, counter-screen for GAA850 activators; shares compounds with GAA850 FXN act; HEK293 lucGAA30 FXN promoter luciferase, 24 h; DMSO = 0%, 5 µM ipriflavone = 100%; activation, % at 6 µM; hit rate 66% among 1,900;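 active = mean activation above the mean of solvent-only control wells plus 3 SD, cut at about 22% in these data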;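 note: counterscreen of GAA850 promoter hits where activity marks nonselective or luminescence artifacts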
FXN GAA850 conf: confirmation of GAA850 frataxin (FXN) promoter activators; shares compounds with GAA850 FXN act; HEK293 lucGAA850 FXN promoter luciferase reporter, 24 h; 100% = activation by SAHA; activation, % at 6 µM; hit rate 86% among 1,900; AID 588351;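 active = mean activation above a set limit taken from the primary screen, cut at about 8% in these data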;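 note: 0% = DMSO wells and 100% = 10 µM SAHA wells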
An asterisk follows results filed as active.

For CCn1c2ccccc2c2nc3cc(C(=O)O)ccc3nc21 the results were GAA850 FXN act 12*, STAT3 activator 77, ABCB6 inh 2 93, GAA30 counter 101* and FXN GAA850 conf 27*.
COc1ccc(-n2c(=S)[nH]c3cc(C(=O)Nc4ccc(OC)c(OC)c4)ccc3c2=O)cc1 was read as AHR act 5, GAA850 FXN act 11*, STAT3 activator 107, ABCB6 inh 2 99, GAA30 counter 8 and FXN GAA850 conf 6.
`O=C(NCCc1ccc(Cl)cc1)c1n[nH]c2ccccc12` gave AHR act 33, GAA850 FXN act 3, STAT3 activator 89 and ABCB6 inh 2 102.
COCCNC(=O)c1cc(-c2cccs2)on1 was read as AHR act 10, GAA850 FXN act 15*, STAT3 activator 115, ABCB6 inh 2 97, GAA30 counter 145* and FXN GAA850 conf 70*.
Screening CC(C)C[C@@]12C(=O)N(c3cccc(F)c3)C(=O)N1[C@H](c1ccc(Br)cc1)[C@@H]1C(=O)N(C(C)(C)C)C(=O)[C@@H]12 returned AHR act 4, GAA850 FXN act 17*, ABCB6 inh 2 98, GAA30 counter 29* and FXN GAA850 conf 18*.
For COc1c(C(=O)Nc2ccc(Br)cn2)ccc2ccccc12 the results were AHR act 45, GAA850 FXN act 5 and ABCB6 inh 2 98.
For c1ccc(Cn2c(-c3ccco3)nc3nc4ccccc4nc32)cc1 the results were AHR act 0, GAA850 FXN act 6, STAT3 activator 102 and ABCB6 inh 2 110.
Screening CCOC(=O)c1c(CSc2ccccc2)oc2cc(Br)c(O)c(CN(C)C)c12 returned AHR act 4, GAA850 FXN act 8.2*, ABCB6 inh 2 91, GAA30 counter 21 and FXN GAA850 conf 9.7*.
Screening O=C(O)c1ccc(N=Nc2c(O)ccc3ncccc23)cc1 returned AHR act 2, GAA850 FXN act 8.5*, ABCB6 inh 2 95, GAA30 counter 108* and FXN GAA850 conf 39*.
`O=C(O)c1ccc2c(c1)C(=O)N(c1ncccn1)C2=O` gave AHR act 3, GAA850 FXN act 2, STAT3 activator 100 and ABCB6 inh 2 93.
`CC1Cc2ccccc2N1C(=S)NC(=O)c1ccco1` (stereo not drawn) gave AHR act 2, GAA850 FXN act 2, STAT3 activator 101 and ABCB6 inh 2 96.
Cc1csc(=Nc2ccccc2)n1C was read as AHR act -8, GAA850 FXN act 3, STAT3 activator 102 and ABCB6 inh 2 94.
For O=C(/C=C/c1ccc([N+](=O)[O-])cc1)c1ccccc(=O)c1O the results were GAA850 FXN act 9.5*, ABCB6 inh 2 98, GAA30 counter -101 and FXN GAA850 conf -26.
CC1(C)C2CCC1(CS(=O)(=O)NCc1ccc(S(N)(=O)=O)cc1)C(=O)C2 (stereo not drawn) was read as AHR act 0, GAA850 FXN act 2 and ABCB6 inh 2 108.
Screening CNC(=O)c1sc2nc(-c3ccc(OC)cc3)cn2c1C returned AHR act 22, GAA850 FXN act 5, STAT3 activator 106 and ABCB6 inh 2 90.
Screening C#CCOCCOCCOCCNc1nc(N2CCN(C(=O)[C@H](CCCCN)n3cc([C@@H](N)C(C)CC)nn3)CC2)nc(N2CCN(C(=O)[C@H](Cc3cc4ccccc4[nH]3)n3cc([C@@H](N)CC(C)C)nn3)CC2)n1 (stereo partly drawn) returned AHR act 13, GAA850 FXN act 3 and ABCB6 inh 2 94.
`CCN(C[C@H]1N[C@@](CC)(C(=O)OC)[C@H]2C(=O)N(Cc3ccccc3)C(=O)[C@@H]12)C(=O)Nc1ccc(C(F)(F)F)cc1` gave AHR act 2, GAA850 FXN act 8.4*, ABCB6 inh 2 102, GAA30 counter 27* and FXN GAA850 conf 14*.
Screening CS(=O)(=O)c1ccc2nc(NC(NC(=O)c3ccco3)(C(F)(F)F)C(F)(F)F)sc2c1 returned AHR act -1, GAA850 FXN act 2, STAT3 activator 103 and ABCB6 inh 2 93.
COC(=O)CNc1nc(Cl)nc(Nc2ccc(Cl)cc2)n1 was read as AHR act -1, GAA850 FXN act 1, STAT3 activator 99 and ABCB6 inh 2 103.
`CC1(c2nnnn2Cc2ccccc2)CCC(=O)N1CCc1ccccc1F` (stereo not drawn) gave ABCB6 inh 2 102.
Cc1ccc(CN(C)CC(=O)Nc2ccc3c(c2)CCC3)cc1 was read as AHR act 3, GAA850 FXN act 0, STAT3 activator 102 and ABCB6 inh 2 101.
